Experimental data taken from ChEMBL document CHEMBL1147831, “Kinesin spindle protein (KSP) inhibitors. Part 4: Structure-based design of 5-alkylamino-3,5-diaryl-4,5-dihydropyrazoles as potent, water-soluble inhibitors of the mitotic kinesin KSP” (Bioorg Med Chem Lett, 2006).
≈ marks a conversion by molar mass, not a printed value.

Assays:
[1] = biological target: T1, Kinesin-like protein KIF11 (Homo sapiens, UniProt P52732); assay: Inhibition of KSP by ATPase assay
T1 sequence (P52732 whole entry): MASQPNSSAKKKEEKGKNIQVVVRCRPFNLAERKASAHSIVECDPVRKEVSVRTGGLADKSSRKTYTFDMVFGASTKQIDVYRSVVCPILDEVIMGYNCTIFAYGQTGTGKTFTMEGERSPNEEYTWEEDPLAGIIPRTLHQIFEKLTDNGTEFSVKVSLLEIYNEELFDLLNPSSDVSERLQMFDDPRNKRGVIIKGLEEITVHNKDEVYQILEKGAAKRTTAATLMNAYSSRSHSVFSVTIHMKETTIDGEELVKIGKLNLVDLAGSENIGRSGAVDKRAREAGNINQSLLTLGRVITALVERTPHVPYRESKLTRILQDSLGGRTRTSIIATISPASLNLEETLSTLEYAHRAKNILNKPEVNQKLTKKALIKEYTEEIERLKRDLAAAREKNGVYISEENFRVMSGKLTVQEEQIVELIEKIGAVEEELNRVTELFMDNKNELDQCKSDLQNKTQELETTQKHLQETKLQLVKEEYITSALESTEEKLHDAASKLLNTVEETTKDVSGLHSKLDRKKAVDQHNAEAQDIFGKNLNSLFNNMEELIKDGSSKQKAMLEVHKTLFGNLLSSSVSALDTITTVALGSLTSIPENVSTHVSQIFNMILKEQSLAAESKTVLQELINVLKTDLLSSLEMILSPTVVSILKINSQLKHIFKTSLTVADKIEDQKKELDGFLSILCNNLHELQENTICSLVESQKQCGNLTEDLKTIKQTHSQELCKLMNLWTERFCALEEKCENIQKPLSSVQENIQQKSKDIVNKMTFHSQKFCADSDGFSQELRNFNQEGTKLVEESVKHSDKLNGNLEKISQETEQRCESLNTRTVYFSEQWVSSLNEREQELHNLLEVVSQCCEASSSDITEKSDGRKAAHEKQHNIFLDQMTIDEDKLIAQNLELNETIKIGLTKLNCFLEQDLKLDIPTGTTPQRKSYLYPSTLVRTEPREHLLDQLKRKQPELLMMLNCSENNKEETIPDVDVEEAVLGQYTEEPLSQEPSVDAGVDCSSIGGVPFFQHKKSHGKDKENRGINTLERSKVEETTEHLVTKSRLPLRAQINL

A2780 = assay: Mitotic arrest in human A2780 cells; type: functional, cell-based
[2] = Partition coefficient, log P of the compound; type: physicochemical; settings: octanol/water
[3] = Solubility in citrate at pH 6.5; type: physicochemical
How it was run: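 Crystalline solid; solubility determined in pH 6.5 citrate buffer.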

[4] = Clearance in mongrel dog at 0.25 mg/kg, iv; type: ADME, organism-based, Canis lupus familiaris; parameters: dose 0.25 mg/kg, route intravenous; settings: in vivo
How it was run: (§1)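 Single iv dose of 0.25 mpk given to two mongrel dogs, one male and one female.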

[5] = Half life in mongrel dog at 0.25 mg/kg, iv; type: ADME, organism-based, Canis lupus familiaris; parameters: dose 0.25 mg/kg, route intravenous; settings: in vivo; how it was run: as §1
[6] = Volume of distribution in mongrel dog at 0.25 mg/kg, iv; type: ADME, organism-based, Canis lupus familiaris; parameters: dose 0.25 mg/kg, route intravenous; settings: in vivo, read-out: Vdss; how it was run: as §1
[7] = biological target: Voltage-gated inwardly rectifying potassium channel KCNH2 (Homo sapiens, UniProt Q12809); assay: Inhibition of hERG expressed in HEK cells by radioligand binding assay; type: toxicity, cell-based, HEK293
[8] = Solubility in citrate at pH 4.0; type: physicochemical
How it was run: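 Solubility of crystalline solid determined in citrate buffer at pH 4.0.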

[9] = Aqueous solubility at pH 10.3; type: physicochemical; settings: aqueous medium
How it was run: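 Solubility of crystalline material measured in water; final pH of the solution was 10.3.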

Chain of Voltage-gated inwardly rectifying potassium channel KCNH2 (Q12809 whole entry): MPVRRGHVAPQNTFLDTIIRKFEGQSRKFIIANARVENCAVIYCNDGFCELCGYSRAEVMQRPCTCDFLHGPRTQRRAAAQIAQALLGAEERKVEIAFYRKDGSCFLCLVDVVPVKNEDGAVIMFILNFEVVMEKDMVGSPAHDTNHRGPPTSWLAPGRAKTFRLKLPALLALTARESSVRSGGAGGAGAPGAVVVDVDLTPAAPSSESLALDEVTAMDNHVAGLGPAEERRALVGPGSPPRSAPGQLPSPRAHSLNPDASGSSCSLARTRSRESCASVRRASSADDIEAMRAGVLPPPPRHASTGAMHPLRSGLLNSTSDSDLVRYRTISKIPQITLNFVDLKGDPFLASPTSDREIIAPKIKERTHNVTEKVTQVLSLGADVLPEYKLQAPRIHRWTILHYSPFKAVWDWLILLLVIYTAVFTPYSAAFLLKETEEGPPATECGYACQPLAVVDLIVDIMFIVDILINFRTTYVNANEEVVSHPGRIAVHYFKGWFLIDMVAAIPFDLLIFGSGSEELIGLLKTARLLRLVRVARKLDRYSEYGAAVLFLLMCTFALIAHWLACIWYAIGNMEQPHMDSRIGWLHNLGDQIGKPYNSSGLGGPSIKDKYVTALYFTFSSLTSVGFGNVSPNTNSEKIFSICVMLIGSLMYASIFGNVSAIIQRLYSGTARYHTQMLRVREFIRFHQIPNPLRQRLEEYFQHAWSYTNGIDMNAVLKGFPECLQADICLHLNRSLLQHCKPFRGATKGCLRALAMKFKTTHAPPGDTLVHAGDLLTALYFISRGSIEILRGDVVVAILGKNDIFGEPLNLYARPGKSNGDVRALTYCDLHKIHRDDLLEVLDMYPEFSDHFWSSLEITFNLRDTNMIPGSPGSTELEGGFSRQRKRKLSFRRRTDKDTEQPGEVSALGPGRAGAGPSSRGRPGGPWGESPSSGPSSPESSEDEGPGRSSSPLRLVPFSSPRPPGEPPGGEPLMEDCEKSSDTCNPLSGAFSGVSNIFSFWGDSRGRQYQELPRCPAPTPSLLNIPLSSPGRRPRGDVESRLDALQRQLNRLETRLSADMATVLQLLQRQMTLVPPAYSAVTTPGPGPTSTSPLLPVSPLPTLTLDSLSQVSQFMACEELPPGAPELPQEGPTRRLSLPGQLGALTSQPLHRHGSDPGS

Row | IC50 [1] | Structure (SMILES) | further results
1 | 24.7 nM | CC(=O)N1N=C(c2cc(F)ccc2F)C[C@H]1c1cccc(O)c1 | EC50 (A2780): 24.8 nM; logP [2]: 3.1; solubility [3]: 29 µg/mL (≈ 0.0917 mM); clearance [4]: 22.1 mL/min/kg; half-life [5]: 1 h; Vd [6]: 1.6 L/kg
2 | 284 nM | CNC(=O)N1N=C(c2cc(F)ccc2F)CC1(C)c1ccccc1 (stereo unspecified) | –
3 | 903 nM | CNC(=O)N1N=C(c2cc(F)ccc2F)CC1(CO)c1ccccc1 (stereo unspecified) | –
4 | 390 nM | CCNC(=O)N1N=C(c2cc(F)ccc2F)CC1(CCN)c1ccccc1 (stereo unspecified) | –
5 | 67 nM | CCNC(=O)N1N=C(c2cc(F)ccc2F)CC1(CCCCN)c1ccccc1 (stereo unspecified) | –
6 | 100 nM | CCNC(=O)N1N=C(c2cc(F)ccc2F)CC1(CCCCNCc1ccccc1)c1ccccc1 (stereo unspecified) | –
7 | 892 nM | CCNC(=O)N1N=C(c2cc(F)ccc2F)CC1(CCCCNC(=O)c1ccccc1)c1ccccc1 (stereo unspecified) | –
8 | 686 nM | CCNC(=O)N1N=C(c2cc(F)ccc2F)CC1(CCCCNC(=O)c1cnc[nH]1)c1ccccc1 (stereo unspecified) | –
9 | 8 nM | CN(C)C(=O)N1N=C(c2cc(F)ccc2F)CC1(CCCN)c1ccccc1 (stereo unspecified) | –
10 | 552 nM | CCNC(=O)N1N=C(c2cc(F)ccc2F)CC1(CCCCNC(=O)c1ncc[nH]1)c1ccccc1 (stereo unspecified) | –
11 | 55 nM | NCCCC1(c2ccccc2)CC(c2cc(F)ccc2F)=NN1C(=O)N1CCC1 (stereo unspecified) | –
12 | 103 nM | CCNC(=O)N1N=C(c2cc(F)ccc2F)CC1(CCCCN(C)C)c1ccccc1 (stereo unspecified) | –
13 | 122 nM | NCCCC1(c2ccccc2)CC(c2cc(F)ccc2F)=NN1C(=O)N1CCOCC1 (stereo unspecified) | –
14 | 1.9 nM | CN(C)C(=O)N1N=C(c2cc(F)ccc2F)C[C@@]1(CCCN)c1ccccc1 | IC50 [7]: 19300 nM; EC50 (A2780): 5.2 nM; logP [2]: 1.2; solubility [8]: > 12000 µg/mL; solubility [9]: 1700 µg/mL (≈ 4.4 mM); clearance [4]: 14.5 mL/min/kg; half-life [5]: 14.7 h; Vd [6]: 14 L/kg
15 | 585 nM | CCNC(=O)N1N=C(c2cc(F)ccc2F)CC1(CCCC[N+](C)(C)[O-])c1ccccc1 (stereo unspecified) | –
16 | 119 nM | CCNC(=O)N1N=C(c2cc(F)ccc2F)CC1(CCCCN1CC2C=CC1C2)c1ccccc1 (stereo unspecified) | –
17 | 85 nM | NCCCC1(c2ccccc2)CC(c2cc(F)ccc2F)=NN1C(=O)N1CCCCC1 (stereo unspecified) | –
18 | 606 nM | CCNC(=O)N1N=C(c2cc(F)ccc2F)CC1(CCO)c1ccccc1 (stereo unspecified) | –
19 | 26 nM | NCCCC1(c2ccccc2)CC(c2cc(F)ccc2F)=NN1C(=O)N1CCCC1 (stereo unspecified) | –
20 | 697 nM | CCNC(=O)N1N=C(c2cc(F)ccc2F)CC1(CCCCO)c1ccccc1 (stereo unspecified) | –
21 | 745 nM | CCNC(=O)N1N=C(c2cc(F)ccc2F)CC1(CCCO)c1ccccc1 (stereo unspecified) | –
22 | 391 nM | CCNC(=O)N1N=C(c2cc(F)ccc2F)CC1(CCCCNC(=O)c1ccccn1)c1ccccc1 (stereo unspecified) | –
